Screening data as filed in PubChem.
ABCB6 inh MLPCN: human ABCB6 transporter inhibition; 360,000 tested, 0.19% active; K562-ABCB6 porphyrin accumulation, flow cytometry, 1 h; hits give low values; fluorescence ratio to DMSO, % at 10 µM; Q9NP58;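 active = fluorescence ratio to DMSO below 75%, the collection mean minus 3 SD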;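 note: signal is porphyrin accumulated inside mitochondria; lower ratio means ABCB6 inhibition with less porphyrin fluorescence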
Target sequence (Q9NP58 whole entry, looked up): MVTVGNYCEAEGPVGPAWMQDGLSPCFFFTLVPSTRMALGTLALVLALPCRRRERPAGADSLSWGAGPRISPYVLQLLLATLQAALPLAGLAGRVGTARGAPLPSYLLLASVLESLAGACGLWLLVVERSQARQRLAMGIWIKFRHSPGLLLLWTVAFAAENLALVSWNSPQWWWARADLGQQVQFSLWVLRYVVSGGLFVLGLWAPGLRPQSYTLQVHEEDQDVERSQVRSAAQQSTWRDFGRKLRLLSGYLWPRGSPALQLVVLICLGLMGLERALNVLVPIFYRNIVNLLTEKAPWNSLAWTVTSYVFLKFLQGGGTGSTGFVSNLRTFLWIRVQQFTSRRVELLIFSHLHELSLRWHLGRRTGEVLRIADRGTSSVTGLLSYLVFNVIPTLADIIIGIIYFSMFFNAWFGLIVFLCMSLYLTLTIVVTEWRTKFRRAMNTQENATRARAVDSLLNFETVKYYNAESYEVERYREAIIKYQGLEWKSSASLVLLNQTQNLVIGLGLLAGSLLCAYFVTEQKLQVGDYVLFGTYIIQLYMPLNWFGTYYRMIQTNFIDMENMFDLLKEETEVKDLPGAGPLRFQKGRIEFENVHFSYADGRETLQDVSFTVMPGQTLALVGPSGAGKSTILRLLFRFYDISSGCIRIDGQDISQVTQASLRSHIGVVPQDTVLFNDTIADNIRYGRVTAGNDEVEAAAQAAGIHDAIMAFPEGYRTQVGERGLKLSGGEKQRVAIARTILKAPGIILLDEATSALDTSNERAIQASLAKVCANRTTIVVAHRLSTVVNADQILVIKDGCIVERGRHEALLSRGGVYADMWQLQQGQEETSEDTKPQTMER
MC4R antag cAMP: antagonists of human melanocortin 4 receptor (MC4R); inhibition, % at 6.5 µM; AID 540295; 360,000 tested, 0.48% active; P32245; MC4R-expressing cells, MTII-stimulated cAMP, LANCE TR-FRET;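 active = inhibition above its plate's cutoff, the mean of tested wells on that plate plus 3 SD, cut at about 29% in these data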
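Assay system: U2OS-MC4R stable cell line; Also added: Melanotan II; Technique: Eu-cAMP/anti-cAMP TR-FRET, emission 671 nm; Times: 30-min compound, 1-h challenge, 1-h detection, room temperature.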
Tb MetRS inh: Trypanosoma brucei MetRS inhibition. inhibition, % at 11.9 µM. 360,000 tested, 0.4% active. purified T. brucei MetRS, ATP depletion, Kinase-Glo luminescence;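 active = inhibition above a per-plate cutoff of the control wells' mean inhibition plus 3 SD, cut at about 5.5% in these data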
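assay system = parasite MetRS enzyme | timing = 15 min preincubation, 2 h reaction, all 25 °C | evaluation = percent inhibition relative to median high and low control wells | medium = HEPES buffer containing pyrophosphatase, BSA, spermine, DTT | compound = single dose, 11.9 µM final nominal, 0.9% final DMSO | detection = Kinase-Glo luminescence, ATP depletion format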
iPSC survival up: hiPSC single-cell survival enhancement; ATPlite luminescence; 100% = ROCK inhibitor wells, 0% = DMSO; survival enhancement, % at 20 µM; 360,000 tested, 0.044% active; AID 602274; in the data active = survival enhancement above about 18%;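 note: cells exposed to compounds for 16 hours before the ATP read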
MC4R ag barr: human MC4R agonism via beta-arrestin. P32245. U2OS MC4R beta-arrestin complementation, luminescence; percent of melanotan II response, DMSO zero. 360,000 tested, 0.98% active. activation, % at 8.9 µM;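 active = activation above a per-plate cutoff, the mean activation of sample wells on that plate plus 3 SD, cut at about 8% in these data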
Exocytosis inh: lytic granule exocytosis inhibition. TALL-104 LAMP-1 surface exposure, flow cytometry; cells stimulated with thapsigargin and PMA. inhibition, % at 10 µM. 360,000 tested, 0.66% active. AID 651702;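 active = inhibition above about 55%, limit read from the data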
Of the large screens only hits and unclear results are named; the others gave an inactive call. An excerpt weighted towards active compounds, which were near 2.6% of everything screened.

O=C(c1ccccc1NS(=O)(=O)c1ccc([N+](=O)[O-])cc1[N+](=O)[O-])N1O[C@@H]2C=C[C@H]1C2	none
O=C1c2ccccc2-c2onc3ccc(Oc4ccccc4)c1c23	Exocytosis inh 85
CCOC(=O)C1(CCCc2ccccc2)CCN(C(=O)CCCn2cncn2)CC1	none
CC(C)(C)c1nn(-c2ccccc2)c2[nH]c(=O)c(C=O)cc12	Exocytosis inh 62
O=C(CCCC(=O)N(c1ccc2c(c1)OCCO2)C(C(=O)NC1CCCCC1)c1ccc(Cl)cc1)Nc1ccccn1 (stereo unspecified)	none
O=S(=O)(Nc1cccc(S(=O)(=O)N2CCCC2)c1)c1ccc(F)cc1	none
O=C(c1cccc(C(F)(F)F)c1)N1CCc2c([nH]c3ccccc23)C1C(F)(F)F (stereo unspecified)	MC4R ag barr 8.8
Cc1onc(-c2ccccc2)c1C(=O)OCC(=O)c1ccc(F)cc1	none
N#CC1=C(S)N=C(N)C(c2nc(-c3ccccc3)cs2)C12CCCC2 (stereo unspecified)	Exocytosis inh 70
CC(C)(C)c1cc(NC(=O)Nc2ccccc2OC(F)(F)F)no1	MC4R ag barr 8.7
Cc1ccc(/C=C2/NC(=O)N(Cc3ccccc3)C2=O)s1	none
CCc1cc2ccc(C)cc2nc1SCC(=O)c1ccc(NC(C)=O)cc1	none
C=CCNc1nnc(SC2CC(=O)N(c3ccc(OCCC)cc3)C2=O)s1 (stereo unspecified)	Exocytosis inh 66
O=C(O)/C=C1\NC(=O)c2ccccc21	none
COC(=O)C(C(=O)OC)C(C[N+](=O)[O-])c1ccc(O)c(OC)c1 (stereo unspecified)	none
O=C(COc1ccc(Br)cc1CNC1CCCC1)Nc1ccccc1	none
CCOc1cc(/C=C2\CCC/C(=C\c3cc(Cl)c(O)c(OCC)c3)C2=O)cc(Cl)c1O	Exocytosis inh 82
COc1ccc2nc3ccccc3nc2c1NC(=O)c1ccc(Cl)cc1	MC4R ag barr 9.1
O=C(Nc1cccc(OC(F)(F)F)c1)C1Cc2c(-c3ccc(Cl)cc3)ccnc2O1 (stereo unspecified)	none
O=C1N/C(=C\c2ccc(O)cc2)C(=O)c2ccccc21	Tb MetRS inh 7.8
CC(=O)c1c(C)[nH]c(C(=O)OCC(=O)N2CCc3ccccc3C2)c1C	none
C=CCOC(=O)Nc1nc(CCNC(=O)OCc2ccccc2)c(C(=O)OC)s1	none (no result: ABCB6 inh MLPCN, MC4R antag cAMP, iPSC survival up, MC4R ag barr)
O=c1c2c3c(sc2ncn1/N=C/c1ccc([N+](=O)[O-])o1)CCCC3	Exocytosis inh 83
CCc1ccc(N2C(=O)/C(=C/c3cccs3)N(CC(=O)OC)C2=S)cc1	MC4R ag barr 9.1
Cc1ccc(NC(=O)NC(=O)c2cnccc2C(F)(F)F)c(C)c1	none
CCc1cccc(N(C(=O)c2csnn2)C(C(=O)NC(C)(C)CC)c2ccccn2)c1 (stereo unspecified)	none
CSCCC(NC(=O)c1cc([N+](=O)[O-])ccc1Cl)C(=O)O (stereo unspecified)	none
CN1C(=O)/C(=N/OC(=O)c2ccccc2)c2ccccc21	Exocytosis inh 87
CN1C(=CC=C2C=C(I)C(=O)C(I)=C2)C(C)(C)c2ccccc21	Exocytosis inh 89
Cc1cc(C)cc(N(CC(=O)NC2CCCC2)C(=O)CNC(=O)c2cccs2)c1	none
Cc1cc(-n2c(SCC(=O)NCCC3=CCCCC3)nc3n[nH]c(C)c3c2=N)ccc1Cl	MC4R ag barr 15
Cc1cc(C)cc(NC(=O)CSc2nc(CSc3ccc(Cl)cc3)cc(=O)[nH]2)c1	MC4R ag barr 8.6
CCOc1cc(S(=O)(=O)Nc2ccc(CC)cc2)ccc1Cl	MC4R ag barr 9.4
Cc1ccc(NC(=O)C(Cc2ccccc2)NC(=O)OCc2ccccc2)cc1C (stereo unspecified)	MC4R ag barr 8.8
COc1ccc(CC(=O)Nc2ccc3c(c2)OC2(CCCC2)O3)c(OC)c1	none
C[C@H](CO)N1C[C@H](C)[C@H](CN(C)S(=O)(=O)c2ccc(-n3cccn3)cc2)OCc2cnnn2CCCC1=O	none
COc1ccc(CCn2c(C)cc(C(=O)CSc3nnnn3-c3ccccc3)c2C)cc1	MC4R ag barr 8.7
COC(=O)[C@@]12C[C@@H](CC(=O)NCC3CCCCC3)C(=O)N(Cc3ccccc3)C1=CCC(C)(C)C2	none (no result: ABCB6 inh MLPCN, MC4R antag cAMP, iPSC survival up, MC4R ag barr)
O=C(N/N=C/c1cccnc1)c1cc(-c2ccccc2Cl)nc2ccccc12	Tb MetRS inh 7.1
Cc1cc(C)cc(NC(=O)Nc2ccc(-n3ccc(C(F)(F)F)n3)cc2)c1	MC4R ag barr 8.8
S=c1[nH]nc(-c2cccs2)n1/N=C/c1cn(-c2ccccc2)nc1-c1ccccc1	MC4R ag barr 9.4
COC(C[C@H](O)[C@@H](C)[C@@H](O)COCc1ccccc1)OC	none
CC(=O)Nc1cc(-c2ccc(C(=O)N3CCOCC3)cc2)cn2c(-c3cccc(C(C)=O)c3)cnc12	none
C=CC[C@H](CC(=O)OC(C)(C)C)C(=O)OC[C@H]1CCCN1C(=O)[C@@H](CC=C)CC(=O)N(CCO)Cc1ccccc1	none
CC(C)NC(=O)N(C)C[C@@H]1Oc2cc(Br)ccc2S(=O)(=O)N([C@@H](C)CO)C[C@H]1C	none
Cc1[nH]nc2nc(SCC(=O)NCCC3=CCCCC3)n(-c3ccc(Br)cc3)c(=N)c12	MC4R ag barr 49
Cc1ccc(-c2nnc(NCc3nc4ccccc4[nH]3)c3ccccc23)cc1S(=O)(=O)N1CCOCC1	Tb MetRS inh 12
CCOC(=O)c1cc2c(ccc3nc(C)c(C)c32)[nH]c1C	none
CN(CCC(=O)Nc1ccc(Br)cc1)Cc1ccccc1	Tb MetRS inh 25
Cn1nc(-c2ccccc2)c(C(O)c2ccccc2C(F)(F)F)c1Cl (stereo unspecified)	iPSC survival up 22
COc1cccc(-c2cc(C(=O)NCc3cccs3)no2)c1	none
O=C(NC(=S)Nc1ccc2oc(=O)ccc2c1)c1ccccc1F	MC4R ag barr 8.4
COc1cc(OC)c(C(=O)OCC(=O)NCCC2=CCCCC2)cc1OC	none
COc1ccccc1NC(=O)c1c(N=Cc2cccc([N+](=O)[O-])c2)cnn1C	Exocytosis inh 62
O=C(OCc1cc(=O)n2c(n1)sc1ccccc12)c1cccc(O)c1	none
Clc1nssc1=Nc1ccc(Br)cc1	Exocytosis inh 59
O=[N+]([O-])c1ccc(N2CCN(C(=S)NCc3ccc(Cl)cc3)CC2)cc1	Exocytosis inh 68
CN(C)CCCOc1ccc(Cl)cc1Br	Tb MetRS inh 5.9
Cc1ccccc1OCC(=O)OCC(=O)c1ccc(OCc2ccccc2)cc1	none
CCC1CCCCN1S(=O)(=O)c1ccc(NC(=O)c2ccncc2)cc1 (stereo unspecified)	none
CN(C)c1nc(=NCc2cccs2)ss1	Exocytosis inh 65
O=C(CNC(=O)c1ccc(Br)o1)NNC(=O)c1ccccc1	none
